Test results published in the RNAGym collection of RNA variant scans (doi:10.1126/science.aae0568).
Fewer inactive variants are shown than the library holds.

B1: tRNA (parent)
chain: GUUCCGUUGGCGUAAUGGUAACGCGUCUCCCUCCUAAGGAGAAGACUGCGGGUUCGAGUCCCGUACGGAACG

Variants of: B1
Assay: yeast fitness relative to wild type (ratio to wild type); higher = fitter; tRNA-Arg(CCU), competitive growth, 37 C, YPD
How it was run: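 Changes in genotype frequencies gave Darwinian fitness relative to wild type. Frequencies were read by 100-nucleotide paired-end sequencing of gene amplicons before and after pooled Saccharomyces cerevisiae strains, carrying tRNA-Arg(CCU) gene variants at the native locus, were competed in YPD at 37°C for 24 hours in six replicates. A genotype was kept only with ≥ 100 starting reads, and estimates < 0.5 were set to 0.5.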

Point of comparison: GUCCCGUUGGCGUAAUGGUAAGGCGUCUCCCUCCUAAGGAGAAGACUGCGGGUUCGAGUCCCGUACGGAACG, yeast fitness 0.859. Against it:
- GUCCCGUUGGCGUAAUGGUAACGUGUCUCCCUCCUAAGGGGAAGAAUGCGGGUUCGAGUCCCGUACGGAACG — lower, 0.702
- GUCCCGUUGGUGUAAUCGUAAAGGGUCCCCCUACUAAGGAGAAGACUGCGGGUUCGAGUCCCGUACGGAACG — lower, ≤ 0.5
- GUCCCGUUGGCGUAAUGGUAAGGCGUCUCCCUCCUAAGGAGAAGACUGCGGGUUCGAGUCCCGUACUGAACG — lower, 0.538
- GUCCCGUUGGUGUAACGGUAACGCGUCUCGGUCCUAUGGAGAAGACUGCGGGUUCGAGUCCCGUACGGAACG — lower, ≤ 0.5
- GUCCCGUUGGCGUAAUGGUAACGUGUCUCCCUCCUCAGGAGAAGACUGCGGGUUCGAGUCCCAUACGGAACG — lower, ≤ 0.5
- GUCCCGUUGGCGUAAUGGUAACGUGUCUCCCUCCUAAGGAGAAGAUUGCGGGUUCGAGUCCUGUACGGAACG — lower, ≤ 0.5
- GUCCCGUUGGCGUAAUGGUAACGCGUCUGCCUACUAAGGAGAAGACUGCGGGUUCGAGUCCCGUACGGAACG — lower, ≤ 0.5
- GUCCCGUUGGCGUAAUGGUAAAGCGUCUCCCUCCUAAGGAGAAGACAGCGGGUUCGAGUCCCGUACGGAGCG — lower, ≤ 0.5
- GUCCCGUUGGCGUAAUGGUAACGCGUUUCCCUCCUAAGGAGAAGACUACGGGUUAGAGUCCCAUACGGAACG — lower, ≤ 0.5
- GUCCCGUUGGCGUAAUGGUAACGUGUCUGCCUCCUAAGGAGAAGACUGUGGGUUCGAGUCCCGUACGGAACG — lower, 0.618
- GUCCCGUUGGCGUAAUGGUAACGCGUAUCCCUCCUAAGGAGAAGACUGCGGGUUCGAGUCCUGUACGGAACG — lower, 0.526
- GUCCCGUUGGCGUAAUGGUAACGCGUUUCCCUCCCAAGGAGAAGACUGCGGGUUCGAGUCCCGUACGGAACG — lower, 0.626
- GUCCCGUUGGCGUAAUGGUAACGUGUCUCCCUCCUAAGGAGAAGACUGCGGGUUCAAGUCCCGUACGGAACG — lower, 0.757
- GUCCCGUUGGCGUAAUGGUAACGCGUUUCCCUCCUAAGGAGAAGACUGCGGGUUCGAGUCCCGUACGGAACG — higher, 0.941
- GUCCCGUUGGCGUAAUGGUAACGGGUCUCCCUCCUAAGGAGAAAACUGCGGGUUCGAGUCCCGUACGGAACG — lower, ≤ 0.5
- GUCCCGUUGGCGUAAUGGUAAGGCGUAUCCCUCCUAAGGAGAAGACUGUGGGUUCGAGUCCCGUACGGAACG — lower, ≤ 0.5
- GUCCCGUUGGCGUAAUGGUAAUGCGUCUCCCUCCUAAGGAGAAGACUACGGGUUCGAGUCCCGUACGGAACG — higher, 0.955
- GUCCCGUUGGCGUAAUGGUAACGCGUUUCCCUCCUAAGGAGAAGACUGCGGGUUCGAGUCCUGUACGGAACG — lower, 0.617
- GUCCCGUUGGCGUAAUGGUAACGAGUCUCCCUCCUAAGGAGAGGACUGCGGAUUCGAAUCCCGUACGGAACG — lower, ≤ 0.5
- GUCCCGUUGGCGUAAUGGUAACGCGUCUUGCUCCUAAGCAGAAGACUGCGGGUUCGAGUACCGUACGGAACG — lower, ≤ 0.5
- GUCCCGUUGGCGUAAUGGUAACGCGUUUCCUUCCUAAGGAGAAGACUGCGGGUUCGAGUCCCGUACGGAACG — lower, 0.787
- GUCCCGUUGGCGUAAUGGUAACGCGUUUCCCUCCUAAGGAGAAGAGUGCGGGUUCGAGUCCCGUACGGAACG — lower, 0.789
- GUCCCGUUGGCGUAAUGGUAACGCGUCUUCCUACUAAGGCGAAGACUGCGGGUUCGAGUCCCGUACGGAACG — lower, ≤ 0.5
- GUCCCGUUGGUGUAAUGGUAACGCGUCUCCCUCCUAAGGAGAAGACUGCGGGUUCAAGUCCCGUACGGAACG — lower, 0.742
- GUCCCGUUGGCGUAAUGGUAACGCGUCUGGCUCCUAAGGAGAAGACUGAGGGUUCCAGUCUCGUACGGAACG — lower, 0.789
- GUCCCGUUGGCGUAAUGGUAACGCGUUUCCCUCCUAAGGAGGAGACUGCGGGUUCGAGUCCCGUACAGAACG — lower, ≤ 0.5
- GUCCCGUUGGCGUAAUGGUAAGGCGUGUCCGUCCUAAGGAGAAGACUGCGGGUUCGAGUCGCGUACGGUACG — lower, 0.615
- GUCCCGUUGGCGUAAUGGUAACGCGUGUCUCUCCUAAGGAGAAGACUGCGGGUUCGAGUCCCGUACAGAACG — lower, 0.554
- GUCCCGUUGGUGCAAUGGUAACGAGUCUCCCUCCUAAGGAGACGACUGCCGGUUCGAGUGCCGUACGGAACG — lower, ≤ 0.5
- GUCCCGUUGGCGUAAUGGUAAGGCGUCUCCCUCCUAAGGAGAAGACUGCGGGUUCGAGUCCCGUACGGACCG — lower, 0.679
- GUCCCGUUGGCGUAAUGGUAAUGCGUCUCCCUCCUAAGGAGAAGACUGCGGGUUCGAGUCCCGUAUGGAACG — lower, 0.552
- GUCCCGUUGGCGUAAUGGUAACGGGUCUCCCUCCUAAGGAGAAGACUGUGGGUUGGAAUCCCGUACGGAACG — lower, 0.576
- GUCCCGUUGGCGUAAUGGUAAGGCGUCUCCCUCCUAAGGAGAAGACUGCGGCUUCGAGUCCCGUACCGAACG — lower, ≤ 0.5
- GUCCCGUUGGCGUAAUGGUAACGCGUUUCCCUCCUAAGGAGAAGAAUGCAGGUUCGAGUCCUGUACGGAACG — lower, 0.595
- GUCCCGUUGGCGUAAUGGUAAUACGUCUCCCUCCUAAGGAGAAGACUGCGGGUUCGAGUCCCGUACGGAACG — lower, ≤ 0.5
- GUCCCGUUGGCGUAAUGGUAACGCGUGUCCCUACUAAGGAGAAGACUGCGGGUUCGAGUCCCGUAGCGAACG — lower, ≤ 0.5
- GUCCCGUUGGCGUAAUGGUAACGCGUGUCCCUCCUAAGGAGAAGACUGAGGGUUCGAGUCCCGUACGGAACG — lower, ≤ 0.5
